An excerpt weighted towards active compounds, which were near 4.6% of everything screened.
TAAR1 antagonist: antagonists of human TAAR1. CHO RD-HGA16 TAAR1, Fluo-8 calcium fluorescence, antagonist. 360,000 tested, 1.5% active. Q96RJ0. inhibition, % at 3 µM;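 active means inhibition above a per-plate cutoff, the mean inhibition of test compounds on that plate plus 3 SD, cut at about 49% in these data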
Target sequence (Q96RJ0 whole entry, looked up): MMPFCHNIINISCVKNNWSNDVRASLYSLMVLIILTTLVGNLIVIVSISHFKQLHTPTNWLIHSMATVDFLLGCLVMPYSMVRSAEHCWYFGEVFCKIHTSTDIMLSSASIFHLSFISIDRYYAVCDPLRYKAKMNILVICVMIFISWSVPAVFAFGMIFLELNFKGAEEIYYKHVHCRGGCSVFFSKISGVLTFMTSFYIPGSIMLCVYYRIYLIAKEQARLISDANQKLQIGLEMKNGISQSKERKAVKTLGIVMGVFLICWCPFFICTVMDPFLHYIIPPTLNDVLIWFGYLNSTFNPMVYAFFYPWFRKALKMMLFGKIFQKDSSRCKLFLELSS
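Material: CHO RD-HGA16 cells bearing hTAAR1; compound dosing: one-point dosing, 3 µM nominal final; schedule: dye loading 75 min at 37 °C, then 30 min room temperature; measured by: calcium fluorescence with Fluo-8; control set: vehicle and agonist controls; replication: n of 1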
CHO parental Ca: counter-screen: ATP calcium response change in parental CHO cells | parental CHO-K1, ATP-induced calcium, Fluo-8 fluorescence | inhibition, % at 5.6 µM | 330,000 tested, 0.63% active;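 active means inhibition above that plate's mean sample inhibition plus 3 SD, cut at about 26% in these data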
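Assay system – parental CHO cells · Reagent – ATP stimulus · Detection – intracellular calcium via Fluo-8 no-wash fluorescent dye · Evaluation – percent inhibition of ATP-evoked calcium rise, normalized to controls · Controls – ATP wells versus no-ATP DMSO wells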
TAAR1 agonist: human TAAR1 agonism | Q96RJ0 | CHO RD-HGA16 TAAR1, Fluo-8 calcium fluorescence; vehicle wells 0%, saturating PEA agonist 100% | activation, % at 3 µM | 360,000 tested, 0.99% active | AID 624467;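 active means activation above the mean activation of all test compounds in the run plus 3 SD, cut at about 38% in these data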
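Assay system: CHO-derived RD-HGA16 cells with stable Gα16 and human TAAR1; timing: 17-24 h seeding, 75 min 37 °C dye, 30 min RT; read-out: % activation from peak over basal fluorescence ratio, DMSO-to-PEA scaled; measured by: kinetic Fluo-8 calcium fluorescence; benchmarks: low control DMSO, high control PEA (EC100); doses: 3 µM single concentration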
OX1R antag-1: blocks the human orexin 1 receptor; AID 485270; O43613; inhibition, % at 6.6 µM; OX1R-expressing cells, FRET antagonist read-out; 330,000 tested, 1.8% active; in the data active means inhibition mostly above about 38%, no sharp cut-off; inactive means mostly below about 40%
GPR7 antagonist: antagonists of human GPR7 (neuropeptides B/W receptor 1) | inhibition, % at 4.4 µM | GPR7-expressing cells, fluorescence antagonist assay | P48145 | 290,000 tested, 1.1% active | AID 1861; in the data active means inhibition above about 16%, passing the limit was not always enough;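 further: cells stimulated with the agonist NPW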
Target sequence (P48145 whole entry, looked up): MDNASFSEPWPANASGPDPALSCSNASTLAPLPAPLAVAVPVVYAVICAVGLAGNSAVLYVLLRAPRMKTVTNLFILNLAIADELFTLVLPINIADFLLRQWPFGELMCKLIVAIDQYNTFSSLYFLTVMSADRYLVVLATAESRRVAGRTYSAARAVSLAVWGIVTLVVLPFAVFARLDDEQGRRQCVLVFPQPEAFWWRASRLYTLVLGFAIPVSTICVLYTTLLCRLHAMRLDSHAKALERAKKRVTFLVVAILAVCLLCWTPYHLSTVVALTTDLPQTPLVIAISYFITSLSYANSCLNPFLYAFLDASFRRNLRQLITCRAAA
OX1R antag-2: blocks the human orexin 1 receptor; O43613; CHO/OX1R cells, Fluo-8 calcium fluorescence, orexin A; inhibition, % at 5 µM; 330,000 tested, 0.43% active;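 active means inhibition above its plate's threshold, mean inhibition of all tested compounds on the plate plus 3 SD, cut at about 37% in these data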
Of the large screens only hits and unclear results are named; the others gave an inactive call.

Cn1c(=O)c2c(ncn2CC(=O)Nc2nc(-c3ccc(F)c(F)c3)cs2)n(C)c1=O	CHO parental Ca 98.8
O=c1cc(N2CCc3ccccc3C2)[nH]c(=O)n1C1CCCCC1	none
COc1ccccc1NCC(O)COc1ccc(C(C)(C)C)cc1 (stereo unspecified)	none
Cc1ccc(-n2c3nc(=O)n(C)c(=O)c-3cc3ccccc32)cc1	OX1R antag-1 50
COc1ccccc1N(CC(=O)NCCSCc1ccccc1)S(=O)(=O)c1ccccc1	TAAR1 antagonist 65.2 (no result: CHO parental Ca, OX1R antag-1, GPR7 antagonist, OX1R antag-2)
COc1ccc(C(=O)NNC(=O)CSc2nnc(COc3ccc4ccccc4c3)n2C)cc1	TAAR1 agonist 43.6
O=C(COC(=O)c1cc([N+](=O)[O-])ccc1Cl)NCCc1ccccc1	none (no result: GPR7 antagonist)
Cc1cccc(Nc2nnc(SCC(=O)NC(=O)CN3CCCC3=O)s2)c1	none (no result: GPR7 antagonist)
O=c1[nH]c(/C=C\c2cccs2)nc(O)c1[N+](=O)[O-]	OX1R antag-1 65
O=C(COC(=O)C1CCC(=O)N1)Nc1ccccc1OC(F)F (stereo unspecified)	none (no result: GPR7 antagonist)
O=C(O)Cn1cnc2sc3c(c2c1=O)CCCC3	none
O=C(c1cccnc1)N1CCc2ccccc21	none
O=C(CCCn1nnnc1CN1CCOCC1)N1CCC(c2ccc(F)cc2)C1 (stereo unspecified)	none
Cn1ccc2c(-c3cccc(C=O)c3)cc3c(c21)C1CCC3C1 (stereo unspecified)	none (no result: CHO parental Ca, OX1R antag-1, GPR7 antagonist, OX1R antag-2)
CC(C)Cc1ccc(CN2CCC(n3nccc3NC(=O)C3CCCC3)CC2)cc1	none
CCCCCCCCCCCCCCCC[N+](C)(C)CC	TAAR1 antagonist 79.4 (no result: GPR7 antagonist)
O=C(O)c1ccc2c(c1)S(=O)(=O)c1ccccc1C2=O	none (no result: TAAR1 antagonist, CHO parental Ca, TAAR1 agonist, OX1R antag-1, OX1R antag-2)
O=C(CCc1ccccc1)OCC(=O)c1cccc([N+](=O)[O-])c1	none
COc1ccccc1-c1noc2c1C(=O)N(Cc1cn(-c3ccccc3)nn1)CC2	none (no result: CHO parental Ca, OX1R antag-1, GPR7 antagonist, OX1R antag-2)
CC(=O)Nc1ccc2sccc2c1	none
COC(=O)c1ccc(COC(=O)c2cccnc2Cl)cc1	none
Cc1ccc(S(=O)(=O)N2CCN(C(=O)c3cc(=O)[nH]c4ccccc34)CC2)c(C)c1	TAAR1 antagonist 51.4
CC1CC(C)CN(C(=O)CSc2nc(Cc3cccs3)nc3ccccc23)C1 (stereo unspecified)	TAAR1 antagonist 50
COCCNC(=O)C(c1ccc(F)cc1)N(Cc1ccco1)C(=O)CCC(=O)Nc1ccccn1 (stereo unspecified)	none
CN(C)CCOc1ccc(-c2c(-c3ccccc3)sc3ccccc23)cc1	CHO parental Ca 49.0, OX1R antag-2 64.2 (no result: GPR7 antagonist)
COc1ccc(-c2ccc3nnc(SCC(=O)N4CCCC4)n3n2)cc1	OX1R antag-1 55.0 (no result: GPR7 antagonist)
O=C(CC[C@H]1O[C@@H](n2ccc(=O)[nH]c2=O)[C@H](O)[C@@H]1O)N[C@@H](Cc1ccccc1)C(=O)NCC1CCCO1 (stereo partly specified)	none (no result: CHO parental Ca, OX1R antag-1, GPR7 antagonist, OX1R antag-2)
O=C(C[n+]1ccccc1)N/N=C/c1cc(Br)cc(Br)c1O	OX1R antag-1 29.0 (no result: TAAR1 antagonist, TAAR1 agonist)
NC(=O)COC(=O)c1ccc2c(c1)S(=O)(=O)c1ccccc1C2=O	OX1R antag-1 64
O=C(CNC(=O)c1ccco1)OCC(=O)c1ccc([N+](=O)[O-])cc1	OX1R antag-1 41.1
Nc1ccc(Oc2cc(N)cc(Oc3ccccc3)c2)cc1	none
O=C1NC(=Nc2ccccc2Cl)S/C1=C\c1cc([N+](=O)[O-])ccc1O	OX1R antag-1 72.5
NC(=O)N/N=C/c1ccc([N+](=O)[O-])o1	OX1R antag-1 66 (no result: GPR7 antagonist)
CN(C)CCN1C(=O)C(O)=C(C(=O)c2cc3ccccc3o2)C1c1ccccn1 (stereo unspecified)	OX1R antag-1 48.8 (no result: TAAR1 antagonist, TAAR1 agonist)
Cc1ccc(Nc2nc(N)nc(CN3CCCCCC3)n2)c(C)c1	GPR7 antagonist 20
Cc1cc(=O)n2c(c1C#N)SC1CCCCC12O (stereo unspecified)	none
Cc1nc(N)nc(N/N=C/c2ccccc2)n1	none
O=C(N/N=C/c1cccs1)c1cc(-c2ccc(Cl)s2)[nH]n1	OX1R antag-1 58.9
COc1ccc(NS(=O)(=O)c2ccc(OCC(=O)N3CCOCC3)cc2)cc1	none
CCC(=O)Nc1ccc2c(c1)OC[C@@H](C)N(C(=O)c1ccccn1)C[C@@H](C)[C@@H](OC)CN(C)C2=O	none (no result: CHO parental Ca, OX1R antag-1, GPR7 antagonist, OX1R antag-2)
CCOc1ccc(-c2noc(=O)[nH]2)cc1	none
O=C(NCCN1C(=O)S/C(=C\c2ccccc2F)C1=O)C1CC(=O)N(Cc2ccccc2)C1 (stereo unspecified)	TAAR1 antagonist 54.3 (no result: GPR7 antagonist)
N#Cc1nccnc1S(=O)(=O)c1cccs1	CHO parental Ca 43.8, OX1R antag-1 109.3, GPR7 antagonist 18.3
COc1cccc2sc3ccc(C#Cc4ccc(N)cc4)cc3c(=O)c12	none
CC1CCC(C(C)C)C(OC(=O)Cn2c(-c3ccc(Cl)cc3)[n+](C)c3ccccc32)C1 (stereo unspecified)	GPR7 antagonist 60
O=C(CC1Oc2ccccc2NC1=O)NCCc1ccccc1 (stereo unspecified)	TAAR1 agonist 65.9
CCC(NC(=O)Nc1nnc(C(F)(F)F)s1)(C(F)(F)F)C(F)(F)F	CHO parental Ca 81.1, OX1R antag-1 59.7, GPR7 antagonist 29.3, OX1R antag-2 64.9
Cc1ccccc1C(=O)Oc1ccc(-c2csnn2)cc1	none
Cc1cc(O)ccc1NC(=O)Cc1cccc2ccccc12	none (no result: CHO parental Ca, OX1R antag-1, GPR7 antagonist, OX1R antag-2)
Cc1nn(Cc2ccccc2)c(C)c1CNC(=O)CN=C1NS(=O)(=O)c2ccccc21	none (no result: CHO parental Ca, OX1R antag-1, GPR7 antagonist, OX1R antag-2)
Cc1ccnc(NC(=O)c2cccc(NC(=O)c3ccc(Cl)c(Cl)c3)c2)c1	TAAR1 antagonist 54.1 (no result: CHO parental Ca, OX1R antag-1, GPR7 antagonist, OX1R antag-2)
COc1ccccc1N1CCN(C(=O)Cn2nnc(-c3ccncc3)n2)CC1	none
O=C(O)c1ccc(-c2ccc(-c3ccccc3)cc2)s1	none (no result: TAAR1 antagonist, TAAR1 agonist)
O=C(COC(=O)CN1C(=O)NC2(CCCC2)C1=O)Nc1ccc(C(F)(F)F)cc1[N+](=O)[O-]	OX1R antag-1 41 (no result: GPR7 antagonist)
O=C(CCCO)NNc1c2ccccc2nc2ccccc12	none
O=C(O)c1ccc(N2CCN(C(c3ccccc3)c3ccccc3)CC2)c([N+](=O)[O-])c1	none
CC(=O)OC[C@]12CC[C@H]3[C@@](C)(CC[C@H]4C(C)(C)CCC[C@]34C)[C@@H]1C[C@H](C1=CC(=O)O[C@@H]1OC(C)=O)O2	CHO parental Ca 64 (no result: TAAR1 antagonist, TAAR1 agonist, GPR7 antagonist)
CC(NC(=O)COC(=O)c1cn(-c2ccccc2)nc1-c1cccs1)c1ccccc1 (stereo unspecified)	OX1R antag-1 64.0
COc1ccc(OC)c(NC(=O)NCCCCc2ccccc2)c1	none
COc1ccc(CNC(=O)CC2(CC(=O)O)CCCCC2)cc1	none
